Assays:
[1] = biological target: T1, Tryptophan 5-hydroxylase 1 (Rattus norvegicus) (UniProt P09810); test: Compound was tested for its effect on NSD 1015 induced accumulation of 5-HTP(ng/g) in rats in corpus striatum at a dosage of 1.0 umol/kg; assay type: functional
T1 sequence (whole entry): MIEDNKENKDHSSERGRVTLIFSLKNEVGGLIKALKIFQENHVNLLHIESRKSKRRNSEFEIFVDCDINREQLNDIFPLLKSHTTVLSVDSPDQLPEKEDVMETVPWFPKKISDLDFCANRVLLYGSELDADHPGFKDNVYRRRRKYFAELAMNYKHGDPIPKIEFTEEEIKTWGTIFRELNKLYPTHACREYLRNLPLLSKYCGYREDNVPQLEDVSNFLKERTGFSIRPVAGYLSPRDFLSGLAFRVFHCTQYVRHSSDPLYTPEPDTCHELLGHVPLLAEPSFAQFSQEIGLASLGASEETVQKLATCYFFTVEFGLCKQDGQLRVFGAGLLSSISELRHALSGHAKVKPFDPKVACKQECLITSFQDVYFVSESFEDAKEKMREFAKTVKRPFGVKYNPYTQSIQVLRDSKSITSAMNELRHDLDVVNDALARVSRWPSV
In short: (§1)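 Rats given test drug s.c. in the neck as hydrochloride (5 mL/kg), not reserpine-pretreated; 30 min later NSD 1015 (60 mg/kg, i.e. 287 μmol/kg sc), killed 30 min after that. Brain regions dissected. 5-HTP measured by ion-pair reversed-phase HPLC with electrochemical detection. Mean ± SEM, n = 15 controls, 3–5 per dose; ANOVA with Dunnett's t test vs controls.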

[2] = biological target: T1, Tryptophan 5-hydroxylase 1 (Rattus norvegicus); test: Compound was tested for its effect on NSD 1015 induced accumulation of 5-HTP(ng/g) in rats in corpus striatum at a dosage of 10 umol/kg; assay type: functional; in short: as §1
[3] = biological target: T1, Tryptophan 5-hydroxylase 1 (Rattus norvegicus); test: Compound was tested for its effect on NSD 1015 induced accumulation of 5-HTP(ng/g) in rats in limbic system at a dosage of 32 umol/kg; assay type: functional, tissue-based; in short: as §1
[4] = biological target: T1, Tryptophan 5-hydroxylase 1 (Rattus norvegicus); test: Compound was tested for its effect on NSD 1015 induced accumulation of 5-HTP(ng/g) in rats in corpus striatum at a dosage of 32 umol/kg; assay type: functional, tissue-based; in short: as §1
[5] = biological target: T1, Tryptophan 5-hydroxylase 1 (Rattus norvegicus); test: Approximate dose levels for a half maximal reduction of 5-HTP levels; assay type: functional; in short: as §1
Rattus norvegicus [6] = test: No of rats exhibiting 5-HT motor syndrome tested in reserpinized rats at a subcutaneous dose of 1.0 umol/kg; o rats out of 3 showed activity; assay type: functional
[7] = biological target: T2, 5-hydroxytryptamine receptor 1A (Rattus norvegicus, UniProt P19327); test: Concentration of compound required to inhibit cortical 5-hydroxytryptamine 1A receptor binding sites in rat brain was evaluated; assay type: tissue-based
T2 sequence (P19327 whole entry): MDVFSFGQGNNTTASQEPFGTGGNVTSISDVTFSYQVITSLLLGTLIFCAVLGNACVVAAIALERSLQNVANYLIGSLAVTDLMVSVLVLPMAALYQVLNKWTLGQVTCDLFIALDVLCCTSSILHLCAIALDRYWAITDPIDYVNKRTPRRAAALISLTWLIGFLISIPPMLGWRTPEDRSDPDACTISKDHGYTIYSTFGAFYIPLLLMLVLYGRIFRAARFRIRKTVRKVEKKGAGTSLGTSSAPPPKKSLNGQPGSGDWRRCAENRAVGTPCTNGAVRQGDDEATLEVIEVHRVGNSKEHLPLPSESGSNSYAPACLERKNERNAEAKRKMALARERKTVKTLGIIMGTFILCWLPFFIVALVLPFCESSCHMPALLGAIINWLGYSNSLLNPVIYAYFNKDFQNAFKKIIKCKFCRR

[8] = biological target: T1, Tryptophan 5-hydroxylase 1 (Rattus norvegicus); test: Compound was tested for its effect on NSD 1015 induced accumulation of 5-HTP(ng/g) in rats in corpus striatum at a dosage of 3.2 umol/kg; assay type: functional; in short: as §1
[9] = biological target: T1, Tryptophan 5-hydroxylase 1 (Rattus norvegicus); test: Compound was tested for its effect on NSD 1015 induced accumulation of 5-HTP(ng/g) in rats in limbic system at a dosage of 10 umol/kg; assay type: functional, tissue-based; in short: as §1
[10] = biological target: T1, Tryptophan 5-hydroxylase 1 (Rattus norvegicus); test: Compound was tested for its effect on NSD 1015 induced accumulation of 5-HTP(ng/g) in rats in limbic system at a dosage of 1.0 umol/kg; assay type: functional, tissue-based; in short: as §1
[11] = biological target: T1, Tryptophan 5-hydroxylase 1 (Rattus norvegicus); test: Compound was tested for its effect on NSD 1015 induced accumulation of 5-HTP(ng/g) in rats in limbic system at a dosage of 3.2 umol/kg; assay type: functional, tissue-based; in short: as §1
Rattus norvegicus [12] = test: No of rats exhibiting 5-HT motor syndrome tested in reserpinized rats at a subcutaneous dose of 3.2 umol/kg; 0 rats out of 5 showed activity; assay type: functional
Rattus norvegicus [13] = test: No of rats exhibiting 5-HT motor syndrome tested in reserpinized rats at a subcutaneous dose of 10 umol/kg; 4 rats out of 5 showed activity; assay type: functional
[14] = biological target: T1, Tryptophan 5-hydroxylase 1 (Rattus norvegicus); test: Compound was tested for its effect on NSD 1015 induced accumulation of 5-HTP in rats in corpus striatum at a dosage of 0.32 umol/kg; assay type: functional, tissue-based; in short: as §1
[15] = biological target: T1, Tryptophan 5-hydroxylase 1 (Rattus norvegicus); test: Compound was tested for its effect on NSD 1015 induced accumulation of 5-HTP(ng/g) in rats in limbic system at a dosage of 0.032 umol/kg; assay type: functional; in short: as §1
[16] = biological target: T1, Tryptophan 5-hydroxylase 1 (Rattus norvegicus); test: Compound was tested for its effect on NSD 1015 induced accumulation of 5-HTP(ng/g) in rats in limbic system at a dosage of 0.10 umol/kg; assay type: functional, tissue-based; in short: as §1
[17] = biological target: T1, Tryptophan 5-hydroxylase 1 (Rattus norvegicus); test: Compound was tested for its effect on NSD 1015 induced accumulation of 5-HTP(ng/g) in rats in corpus striatum at a dosage of 0.032 umol/kg; assay type: functional; in short: as §1
[18] = biological target: T1, Tryptophan 5-hydroxylase 1 (Rattus norvegicus); test: Compound was tested for its effect on NSD 1015 induced accumulation of 5-HTP(ng/g) in rats in limbic system at a dosage of 0.32 umol/kg; assay type: functional, tissue-based; in short: as §1
[19] = biological target: T1, Tryptophan 5-hydroxylase 1 (Rattus norvegicus); test: Compound was tested for its effect on NSD 1015 induced accumulation of 5-HTP in rats corpus striatum at a dosage of 0.10 umol/kg; assay type: functional, tissue-based; in short: as §1
Rattus norvegicus [20] = test: No of rats exhibiting 5-HT motor syndrome tested in reserpinized rats at a subcutaneous dose of 0.32 umol/kg; 0 rats out of 5 showed activity; assay type: functional
Rattus norvegicus [21] = test: No of rats exhibiting 5-HT motor syndrome tested in reserpinized rats at a subcutaneous dose of 1.0 umol/kg; 4 rats out of 5 showed activity; assay type: functional
Rattus norvegicus [22] = test: No of rats exhibiting 5-HT motor syndrome tested in reserpinized rats at a subcutaneous dose of 3.2 umol/kg; 0 rats out of 4 showed activity; assay type: functional
Rattus norvegicus [23] = test: No of rats exhibiting 5-HT motor syndrome rats tested in reserpinized rats at a subcutaneous dose of 10 umol/kg; 4 rats out of 4; assay type: functional
Rattus norvegicus [24] = test: Number of rats exhibiting 5-HT motor syndrome in reserpinized rats at a subcutaneous dose of 1.0 umol/kg; 0 rats out of 3 showed activity; assay type: functional
Rattus norvegicus [25] = test: No of rats exhibiting 5-HT motor syndrome rats tested in reserpinized rats at a subcutaneous dose of 32 umol/kg; 3 rats out of 3; assay type: functional
[26] = biological target: T1, Tryptophan 5-hydroxylase 1 (Rattus norvegicus); test: Compound was tested for its effects on NSD 1015 induced accumulation of 5-HTP(ng/g) in rats in limbic system at a dosage of 0.10 umol/kg; assay type: functional, tissue-based; in short: as §1
Rattus norvegicus [27] = test: No of rats exhibiting 5-HT motor syndrome tested in reserpinized rats at a subcutaneous dose of a. 0.1 umol/kg; 0 rats out of 4 showed activity; assay type: functional
Rattus norvegicus [28] = test: No of rats exhibiting 5-HT motor syndrome tested in reserpinized rats at a subcutaneous dose of 0.32 umol/kg; 4 rats out of 4 showed activity; assay type: functional

## CCN(CC)[C@H]1CCc2cccc(O)c2C1
[1]
  Activity: 85 ng/g
[2]
  Activity: 55 ng/g
[3]
  Activity: 74 ng/g
[4]
  Activity: 46 ng/g
[5]
  ED50: 3 µmol/kg
Rattus norvegicus [6]
  Activity: 0
[7]
  IC50: 114 nM
[8]
  Activity: 74 ng/g
[9]
  Activity: 86 ng/g
[10]
  Activity: 135 ng/g
[11]
  Activity: 107 ng/g
Rattus norvegicus [12]
  Activity: 0
Rattus norvegicus [13]
  Activity: 4

## CCCN(CCC)[C@H]1CCc2cccc(O)c2C1
[1]
  Activity: 53 ng/g
[14]
  Activity: 61 ng/g
[5]
  ED50: 0.2 µmol/kg
[15]
  Activity: 157 ng/g
[16]
  Activity: 154 ng/g
[17]
  Activity: 95 ng/g
[18]
  Activity: 114 ng/g
[10]
  Activity: 75 ng/g
[19]
  Activity: 94 ng/g
Rattus norvegicus [20]
  Activity: 0
Rattus norvegicus [21]
  Activity: 4

## CN(C)[C@@H]1CCc2cccc(O)c2C1
Rattus norvegicus [22]
  Activity: 0
[1]
  Activity: 76 ng/g
[2]
  Activity: 44 ng/g
[14]
  Activity: 79 ng/g
Rattus norvegicus [23]
  Activity: 4
[5]
  ED50: 1 µmol/kg
Rattus norvegicus [24]
  Activity: 0
[7]
  IC50: 75 nM
Rattus norvegicus [25]
  Activity: 3
[8]
  Activity: 67 ng/g
[9]
  Activity: 89 ng/g
[26]
  Activity: 172 ng/g
[18]
  Activity: 130 ng/g
[10]
  Activity: 110 ng/g
[11]
  Activity: 90 ng/g
[19]
  Activity: 88 ng/g

## CCCN(CCC)[C@@H]1CCc2cccc(O)c2C1
[14]
  Activity: 52 ng/g
[5]
  ED50: 0.1 µmol/kg
Rattus norvegicus [27]
  Activity: 0
[15]
  Activity: 163 ng/g
[16]
  Activity: 119 ng/g
[17]
  Activity: 87 ng/g
Rattus norvegicus [28]
  Activity: 4
[18]
  Activity: 86 ng/g
[19]
  Activity: 78 ng/g

Source: ChEMBL document CHEMBL1124440, “Resolved N,N-dialkylated 2-amino-8-hydroxytetralins: stereoselective interactions with 5-HT1A receptors in the brain” (J Med Chem, 1989)
